Source: PubChem BioAssay
Records with an inconclusive call do not appear. The source made the active and inactive calls.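 How the source made its calls, unless noted: active means RAM network inhibition above 8.4% in each of two replicates, 3 SD over the compound average; inconclusive means above 8.4% inhibition in only one replicate; inactive means 8.4% inhibition or less in each replicate.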

Columns and labels:
[1] = OD615 S. cerevisiae growth inhibition, permissive medium, pilot counter-assay, permissive growth control for S. cerevisiae lifespan shortening project (AID 705;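 active means growth inhibition above 25% in both replicates, a cutoff set 3 SD above the mean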); settings: OD615, 24 h, at 10 µM, hits give high values
How it was run: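 Timing: 24 h exposure, 30 °C / Material: Saccharomyces cerevisiae strain carrying genetically modified DeaD replicative-lifespan system / Signal: OD at 615 nm / Compound: 10 µM single dose, 0.25% DMSO / Medium: SC raffinose/galactose permissive medium / Evaluation: reduction in yeast growth (OD615)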

[2] = Restrictive medium S. cerevisiae growth inhibition, OD615, pilot screen of yeast lifespan reduction project, restrictive growth control (AID 706;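 active means growth inhibition above a set limit, 3 SD over mean compound inhibition, in both replicates, cut at about 43% in these data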;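 further: modified DeaD lifespan yeast strain shifted to restrictive glucose medium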); settings: OD615, 48 h, at 10 µM, hits give high values
How it was run: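 System: Engineered S. cerevisiae DeaD strain | Detection: OD615 | Buffer or medium: CSMM-D glucose medium | Doses: 10 µM compound, 0.25% DMSO | Timing: 4 h pre-growth plus 48 h compound exposure, 30 °C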

[3] = viability gain of MRP-1-high H69AR cells under doxorubicin, pilot screen, MRP-1 activator project, CellTiter-Glo, duplicate (AID 807;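 active means viability increase at or above a cutoff of the median across tested compounds plus 3 SD, cut at about 8.5% in these data, passing the limit was not always enough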;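 further: compound pretreatment 18-22 h then 72 h combined with doxorubicin; 0% = doxorubicin alone and 100% = vehicle without doxorubicin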); settings: H69AR viability with doxorubicin, CellTiter-Glo luminescence; at 10 µM; hits give high values
[4] = growth suppression of beta-catenin knockout HCT116, pilot screen, human colon tumor cells (AID 823;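 active means cell viability at or below a set limit in both duplicate runs, the limit being the all-compound median minus 4 SD, cut at about 23% in these data, passing the limit was not always enough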;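 further: 0% = wells killed by 20 µM Hyamine and 100% = untreated DMSO cell wells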); settings: CellTiter-Glo, 60 h, at 10 µM, hits give low values
[5] = growth suppression of PTEN-deleted HCT116, pilot screen, cell-based, HCT116 clonal line, CellTiter-Glo (AID 824;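 active means viability at or below 27.92% in each of two runs, the all-compound median minus 4 SD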;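 further: 0% = 20 µM Hyamine control and 100% = vehicle cell control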); settings: 60 h, at 10 µM, hits give low values
[6] = inhibitors of the yeast RAM network, pilot screen, dse1pr::URA3 reporter, 5-FOA selection (AID 869;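 active means inhibition over a set limit, the all-compound mean plus 3 SD, in both replicate runs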;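 further: 0% = DMSO wells with no growth and 100% = 10 µM 1-NA-PP1 with full growth; RAM network block rescues cells from 5-FOA so hits raise OD615 growth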); settings: S. cerevisiae dse1pr::URA3 5-FOA growth, OD615, 2 d; at 10 µM; hits give high values; strain carries analog-sensitive mutant Cbk1 kinase
[7] = RAM signaling pathway blockade in yeast – S. cerevisiae, Pdr1DBD-CYC8 efflux-inhibited sensitized strain, primary screen (AID 1298);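 further: 0% = DMSO untreated cells without growth and 100% = 10 µM 1-NA-PP1 full growth; higher means more yeast growth rescued from 5-FOA killing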; settings: S. cerevisiae cbk1-as DSE1-URA3 strain, 5-FOA growth OD615, 2 d; at 50 µM; hits give high values

COc1ccc(C2/C(=C(/O)c3ccc(F)cc3)C(=O)C(=O)N2CCCN(C)C)cc1 (stereo unspecified)
inactive: growth inhibition [1] -5.9% | growth inhibition [2] -4.55% | viability increase [3] -2.11% | viability [4] 104% | viability [5] 98.1% | inhibition [6] 0.345% | RAM network inhibition [7] 2.49%

CCOC(=O)c1c(C)oc2cc(Br)c(OC(=O)N3CCOCC3)cc12
inactive: growth inhibition [1] -10.9% | growth inhibition [2] -3.17% | viability increase [3] -0.62% | viability [4] 88% | viability [5] 88.8% | inhibition [6] 0.13% | RAM network inhibition [7] 1.4%

COc1ccc(N2CCN(C(=O)C3CCCN(S(=O)(=O)c4cccc5cccnc45)C3)CC2)cc1 (stereo unspecified)
inactive: growth inhibition [1] 7.46% | growth inhibition [2] -2.35% | viability increase [3] -3.75% | viability [4] 69.6% | viability [5] 68.2% | inhibition [6] 0.045% | RAM network inhibition [7] 2.71%

O=C(C1=C(O)C(=O)N(CCN2CCOCC2)C1c1ccncc1)c1ccco1 (stereo unspecified)
inactive: growth inhibition [1] -15.4% | growth inhibition [2] 2.89% | viability increase [3] -3.57% | viability [4] 98.3% | viability [5] 93.2% | inhibition [6] 2.35% | RAM network inhibition [7] 2.42%

CC(C)NC(=O)C1(O)c2ccccc2NC(=O)N1c1ccc(Cl)c(Cl)c1 (stereo unspecified)
inactive: growth inhibition [1] -5.92% | growth inhibition [2] -12.9% | viability increase [3] -2.69% | viability [4] 89.6% | viability [5] 93.9% | inhibition [6] 0.375% | RAM network inhibition [7] 2.53%

CCN(CCNS(=O)(=O)c1ccc2c(c1)oc(=O)n2C)c1ccccc1
inactive: growth inhibition [1] -5.19% | growth inhibition [2] -5.92% | viability increase [3] -1.13% | viability [4] 108% | viability [5] 105% | inhibition [6] 4.3% | RAM network inhibition [7] 1.2%

CCOC(=O)N1CCN(C(=O)NC23CC4CC(CC(C4)C2)C3)CC1
inactive: growth inhibition [1] -2.78% | growth inhibition [2] -5.79% | viability increase [3] -2.4% | viability [4] 95.7% | viability [5] 92.1% | inhibition [6] 2.83% | RAM network inhibition [7] 3.57%

CCOC(=O)CCCSc1nc2sc(C)c(C)c2c(=O)[nH]1
inactive: growth inhibition [1] -12.1% | growth inhibition [2] -15.5% | viability increase [3] -0.74% | viability [4] 102% | viability [5] 98.5% | inhibition [6] 3.01% | RAM network inhibition [7] 3.95%

Cn1nnnc1SCC(=O)Nc1ccc(N2CCOCC2)cc1
inactive: growth inhibition [1] -4.58% | growth inhibition [2] 7.83% | viability increase [3] -1.01% | viability [4] 95.8% | viability [5] 97.5% | inhibition [6] 0.97% | RAM network inhibition [7] 0.68%

Cc1occc1C(=O)NCc1ccc2c(c1)OCO2
inactive: growth inhibition [1] -7.06% | growth inhibition [2] 3.86% | viability increase [3] 0.84% | viability [4] 101% | viability [5] 99.2% | inhibition [6] 1.78% | RAM network inhibition [7] 1.93%

O=C(Nc1nc(-c2cc3ccccc3oc2=O)cs1)c1ccco1
inactive: growth inhibition [1] -17.5% | growth inhibition [2] -10.9% | viability increase [3] -1.98% | viability [4] 102% | viability [5] 100% | inhibition [6] 1.57% | RAM network inhibition [7] 3.32%

Cc1ccccc1OCC(O)Cn1c(NCCN(C)C)nc2c1c(=O)n(C)c(=O)n2C (stereo unspecified)
inactive: growth inhibition [1] -13.3% | growth inhibition [2] 2.24% | viability increase [3] -1.92% | viability [4] 93.5% | viability [5] 99.4% | inhibition [6] 2.01% | RAM network inhibition [7] 1.15%

COc1cc(C)c(N(C(C)=O)c2ccccc2)c(C)c1
inactive: growth inhibition [1] -10.7% | growth inhibition [2] -17.4% | viability increase [3] -0.85% | viability [4] 92.2% | viability [5] 87.3% | inhibition [6] 1.97% | RAM network inhibition [7] 5.22%

Oc1c(C(c2ccccc2)N2CCN(Cc3ccccc3)CC2)sc2ncnn12 (stereo unspecified)
inactive: growth inhibition [1] -6.68% | growth inhibition [2] -5.08% | viability increase [3] 1.62% | viability [4] 89.7% | viability [5] 84.7% | inhibition [6] 1.79% | RAM network inhibition [7] 0.68%

CCOC(=O)CCc1c(C)n(CC)c2ncnn2c1=O
inactive: growth inhibition [1] -3.41% | growth inhibition [2] -0.57% | viability increase [3] -0.77% | viability [4] 102% | viability [5] 101% | inhibition [6] 0.735% | RAM network inhibition [7] 0.04%

CC1=C(C(=O)OC2CCCCC2)C(c2ccco2)n2ncnc2N1 (stereo unspecified)
inactive: growth inhibition [1] -9.02% | growth inhibition [2] 4.91% | viability increase [3] -1.43% | viability [4] 90.7% | viability [5] 88.8% | inhibition [6] 1.47% | RAM network inhibition [7] 5.64%

Cc1cccc(NC(=O)CSc2nnc(-c3ccccc3)n2N)c1
inactive: growth inhibition [1] -0.87% | growth inhibition [2] 0.675% | viability increase [3] -1.81% | viability [4] 100% | viability [5] 98.9% | inhibition [6] 1.93% | RAM network inhibition [7] 4.31%

COc1ccc(CCNC(=O)CC2Oc3ccc(Cl)cc3NC2=O)cc1OC (stereo unspecified)
inactive: growth inhibition [1] -0.31% | growth inhibition [2] -7.26% | viability increase [3] -0.06% | viability [4] 96.2% | viability [5] 97.6% | inhibition [6] 1.17% | RAM network inhibition [7] 5.03%

COc1ccc(S(=O)(=O)N(CCc2ccccc2)CC(=O)O)cc1OC
inactive: growth inhibition [1] -1.68% | growth inhibition [2] 10.5% | viability increase [3] 0.57% | viability [4] 97.6% | viability [5] 102% | inhibition [6] 1.35% | RAM network inhibition [7] 1.09%

Cc1ccc(OCCn2c(C)c(/C=N/n3cnnc3)c3ccccc32)cc1
inactive: growth inhibition [1] 8.46% | growth inhibition [2] 22.9% | viability increase [3] -6.55% | viability [4] 81.5% | viability [5] 76% | inhibition [6] 0.8% | RAM network inhibition [7] 1.89%

C=C(C)CSc1nnc(-c2cc(OC)c(OC)c(OC)c2)n1N
inactive: growth inhibition [1] 8.03% | growth inhibition [2] 7.75% | viability increase [3] -1.01% | viability [4] 95.2% | viability [5] 97.8% | inhibition [6] 0.94% | RAM network inhibition [7] 4%

O=C(C1CCN(S(=O)(=O)c2ccc(F)cc2)CC1)N1CCOCC1
inactive: growth inhibition [1] -6.2% | growth inhibition [2] -6.82% | viability increase [3] 0.84% | viability [4] 103% | viability [5] 103% | inhibition [6] 2.23% | RAM network inhibition [7] 1.75%

Cc1ccc(C(=O)NCCn2cc(SCC(=O)Nc3cc(C)on3)c3ccccc32)cc1
inactive: growth inhibition [1] -3.4% | growth inhibition [2] 9.18% | viability increase [3] 1.75% | viability [4] 87.4% | viability [5] 96.9% | inhibition [6] 0.015% | RAM network inhibition [7] 0.42%

COc1ccc(N=CC2=C(O)CC(C)(C)CC2=O)cc1
inactive: growth inhibition [1] 6.45% | growth inhibition [2] -2.8% | viability increase [3] -3.24% | viability [4] 97.5% | viability [5] 101% | inhibition [6] 0.71% | RAM network inhibition [7] 1.73%

COc1cccc(-c2nc(CS(=O)(=O)CC(=O)NCCC(C)C)c(C)o2)c1
inactive: growth inhibition [1] 3.72% | growth inhibition [2] 7.53% | viability increase [3] 0.8% | viability [4] 94% | viability [5] 89.1% | inhibition [6] 0.36% | RAM network inhibition [7] 1.13%

COc1ccc(-n2c(Cn3c(=O)sc4ccccc43)nnc2SC)cc1
inactive: growth inhibition [1] -12.1% | growth inhibition [2] -8.38% | viability increase [3] -2.26% | viability [4] 101% | viability [5] 89.6% | inhibition [6] 2.47% | RAM network inhibition [7] 1.33%

COc1ccc(-c2c(C)oc3cc(O)cc(O)c3c2=O)cc1OC
inactive: growth inhibition [1] -12.4% | growth inhibition [2] -5.23% | viability increase [3] -1.14% | viability [4] 109% | viability [5] 93.8% | inhibition [6] 1.01% | RAM network inhibition [7] 4.79%

COCC(C)NC(=O)c1ccc(N(C)C)cc1 (stereo unspecified)
inactive: growth inhibition [1] 2.19% | growth inhibition [2] 8.57% | viability increase [3] 2.2% | viability [4] 104% | viability [5] 94.5% | inhibition [6] 2.1% | RAM network inhibition [7] 0.51%

COc1ccccc1N1CCN(C(=O)CCCC2=NS(=O)(=O)c3ccccc3N2)CC1
inactive: growth inhibition [1] 0.08% | growth inhibition [2] -12.7% | viability increase [3] -4.95% | viability [4] 97.3% | viability [5] 92.4% | inhibition [6] 1.4% | RAM network inhibition [7] -0.58%

C=CCn1c(C(C)NC(=O)CCC)nc2ccccc21 (stereo unspecified)
inactive: growth inhibition [1] 0.415% | growth inhibition [2] 7.8% | viability increase [3] -0.88% | viability [4] 104% | viability [5] 93.9% | inhibition [6] 1.11% | RAM network inhibition [7] -0.02%

CS(=O)(=O)c1ccc2nc(NC(=O)C3CCCCC3)sc2c1
inactive: growth inhibition [1] -0.52% | growth inhibition [2] -7.79% | viability increase [3] -7.36% | viability [4] 72.2% | viability [5] 77.3% | inhibition [6] 0.96% | RAM network inhibition [7] 0.41%

CCc1ccc(S(=O)(=O)NCc2cn3c(C)csc3n2)s1
inactive: growth inhibition [1] 0.075% | growth inhibition [2] 5.25% | viability increase [3] -2.89% | viability [4] 102% | viability [5] 94.1% | inhibition [6] 0.37% | RAM network inhibition [7] 2.22%

CCOC(=O)C1CCN(CC(O)COc2ccc(C(C)=O)cc2)CC1 (stereo unspecified)
inactive: growth inhibition [1] -1.86% | growth inhibition [2] -5.14% | viability increase [3] -0.88% | viability [4] 97.6% | viability [5] 91.6% | inhibition [6] 0.87% | RAM network inhibition [7] 2.51%
